Measurements: ChEMBL document CHEMBL1129945, “New 2-piperazinylbenzimidazole derivatives as 5-HT3 antagonists. Synthesis and pharmacological evaluation” (J Med Chem, 1997)

Legend:
[1] = target: 5-hydroxytryptamine receptor 4 (Cavia porcellus, UniProt O70528); assay: In vitro by displacement of [3H]GR-113808 from 5-hydroxytryptamine 4 receptor on guinea pig striatal membrane; parameters: species or system Striatum
Summary of the method: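 Striatal membranes from male Dunkin-Hartley guinea pigs (350-400 g) in 50 mM Hepes pH 7.4, 800-900 µg protein. Nonspecific binding with 10 µM 5-HT. Incubation 30 min at 25 °C, then filtration and scintillation counting. Triplicate, 10-12 concentrations, two experiments. IC50 and Ki calculated.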

[2] = target: T1, 5-hydroxytryptamine receptor 1A (Rattus norvegicus, UniProt P19327); assay: In vitro by displacement of [3H]8-OH-DPAT from 5-hydroxytryptamine 1A receptor on rat cortical membrane
T1 sequence (P19327 whole entry): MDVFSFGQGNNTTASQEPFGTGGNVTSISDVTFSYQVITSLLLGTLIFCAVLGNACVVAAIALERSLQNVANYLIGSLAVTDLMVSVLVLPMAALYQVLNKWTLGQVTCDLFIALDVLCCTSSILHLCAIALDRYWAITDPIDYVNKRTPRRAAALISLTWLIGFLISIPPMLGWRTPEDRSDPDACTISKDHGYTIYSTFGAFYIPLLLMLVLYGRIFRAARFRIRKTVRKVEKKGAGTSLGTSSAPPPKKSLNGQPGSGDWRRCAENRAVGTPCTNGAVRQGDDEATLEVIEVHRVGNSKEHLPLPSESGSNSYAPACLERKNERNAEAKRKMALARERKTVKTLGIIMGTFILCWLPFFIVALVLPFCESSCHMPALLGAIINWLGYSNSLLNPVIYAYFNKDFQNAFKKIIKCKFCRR
Summary of the method: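 Cerebral cortex membranes from adult male Wistar rats (220-280 g) in 50 mM Tris-HCl with 4 mM CaCl2, 0.1% ascorbate and 10 µM pargyline. [3H]8-OH-DPAT at 1.5 nM final. Nonspecific binding with 10 µM 5-HT. Incubation 30 min at 37 °C. Triplicate, 10-12 concentrations, two experiments. IC50 and Ki calculated.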

[3] = target: 5-hydroxytryptamine receptor 2A (Rattus norvegicus, UniProt P14842); assay: Binding affinity was evaluated in vitro by displacement of [3H]ketanserin from 5-hydroxytryptamine 2A receptor on rat cortical membrane
Sequence of 5-hydroxytryptamine receptor 2A (P14842 whole entry): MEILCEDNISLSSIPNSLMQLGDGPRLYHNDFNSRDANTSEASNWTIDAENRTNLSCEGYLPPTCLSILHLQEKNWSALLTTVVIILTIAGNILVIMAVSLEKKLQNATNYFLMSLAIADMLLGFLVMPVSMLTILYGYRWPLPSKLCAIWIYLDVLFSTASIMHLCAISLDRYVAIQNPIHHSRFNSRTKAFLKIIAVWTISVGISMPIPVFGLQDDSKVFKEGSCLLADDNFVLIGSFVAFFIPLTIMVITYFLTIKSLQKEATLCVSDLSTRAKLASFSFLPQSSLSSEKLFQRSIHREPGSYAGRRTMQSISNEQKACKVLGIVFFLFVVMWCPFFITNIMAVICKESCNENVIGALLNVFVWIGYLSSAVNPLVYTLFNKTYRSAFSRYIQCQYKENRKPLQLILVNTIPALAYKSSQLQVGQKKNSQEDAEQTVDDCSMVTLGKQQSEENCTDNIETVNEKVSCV
Summary of the method: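 Prefrontal cortex membranes from adult male Wistar rats (220-280 g), final dilution 1:60 wt/vol in 50 mM Tris-HCl. Displacer added in Tris-HCl with 10% ethanol. [3H]ketanserin at 0.8 nM final. Nonspecific binding with 1 µM methysergide. Triplicate competition, 10-12 displacer concentrations, two separate experiments. Filtration and scintillation counting. IC50 and Ki calculated.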

[4] = target: D(2) dopamine receptor (Rattus norvegicus, UniProt P61169); assay: In vitro by displacement of [3H]raclopride from Dopamine receptor D2 on rat striatal membrane; parameters: species or system Striatum
Sequence of D(2) dopamine receptor (P61169 whole entry): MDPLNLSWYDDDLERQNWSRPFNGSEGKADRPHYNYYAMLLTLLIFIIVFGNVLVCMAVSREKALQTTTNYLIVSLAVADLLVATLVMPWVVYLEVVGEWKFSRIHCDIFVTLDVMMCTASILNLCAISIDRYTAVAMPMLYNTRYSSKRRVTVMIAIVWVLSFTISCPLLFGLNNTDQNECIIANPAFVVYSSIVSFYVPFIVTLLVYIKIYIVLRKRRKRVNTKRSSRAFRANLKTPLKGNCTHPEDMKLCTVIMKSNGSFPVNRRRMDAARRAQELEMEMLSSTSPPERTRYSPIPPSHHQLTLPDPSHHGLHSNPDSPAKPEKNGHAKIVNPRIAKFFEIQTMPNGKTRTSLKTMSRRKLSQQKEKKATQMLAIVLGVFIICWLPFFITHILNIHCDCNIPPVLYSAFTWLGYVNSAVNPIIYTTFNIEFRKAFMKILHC

[5] = test system: Rattus norvegicus; assay: In vivo effective dose against Bezold-Jarisch reflex evoked by 5-HT in urethane-anesthetized rats; type: functional
Summary of the method: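 Bradycardia induced by iv bolus of 5-HT 30 µg/kg. Antagonist or saline given iv (1 mL/kg) after recovery, and 5-HT challenge repeated 5 min later. Heart rate taken from the carotid pressure signal. ED50 in µg/kg iv by linear regression from 3-5 doses, 4-5 rats per dose.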

[6] = target: T2, Serotonin 3 (5-HT3) receptor (Rattus norvegicus, UniProt P35563+Q9JJ16); assay: In vitro by displacement of [3H]LY-278584 from 5-hydroxytryptamine 3 receptor on rat entorhinal cortex
T2 sequence (P35563 whole entry): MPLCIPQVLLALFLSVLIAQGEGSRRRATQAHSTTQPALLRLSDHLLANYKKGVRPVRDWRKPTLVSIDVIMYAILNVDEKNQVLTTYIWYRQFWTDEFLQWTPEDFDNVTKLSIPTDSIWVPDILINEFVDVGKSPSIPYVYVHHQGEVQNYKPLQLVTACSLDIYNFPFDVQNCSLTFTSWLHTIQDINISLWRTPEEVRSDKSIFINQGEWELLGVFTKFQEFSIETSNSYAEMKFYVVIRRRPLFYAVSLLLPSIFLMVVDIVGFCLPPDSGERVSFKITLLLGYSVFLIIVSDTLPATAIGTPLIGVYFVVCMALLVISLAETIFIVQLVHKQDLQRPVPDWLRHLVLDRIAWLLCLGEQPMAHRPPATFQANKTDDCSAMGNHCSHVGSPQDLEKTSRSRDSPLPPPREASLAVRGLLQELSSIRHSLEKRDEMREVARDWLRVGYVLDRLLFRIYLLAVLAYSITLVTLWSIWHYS
T2 sequence (Q9JJ16 whole entry): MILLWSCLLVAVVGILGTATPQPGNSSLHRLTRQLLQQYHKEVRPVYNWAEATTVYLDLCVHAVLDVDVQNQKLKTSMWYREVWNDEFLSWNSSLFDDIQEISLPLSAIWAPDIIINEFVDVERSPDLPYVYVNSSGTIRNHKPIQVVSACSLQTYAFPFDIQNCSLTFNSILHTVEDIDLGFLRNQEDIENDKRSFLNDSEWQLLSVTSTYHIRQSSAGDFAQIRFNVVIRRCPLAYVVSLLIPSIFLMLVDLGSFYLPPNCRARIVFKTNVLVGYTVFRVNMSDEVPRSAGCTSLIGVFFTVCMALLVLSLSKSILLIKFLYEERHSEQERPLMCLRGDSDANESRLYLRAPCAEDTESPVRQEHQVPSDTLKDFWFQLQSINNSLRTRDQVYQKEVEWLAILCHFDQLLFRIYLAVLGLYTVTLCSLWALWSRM
Summary of the method: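 Entorhinal cortex membranes from male Wistar rats (220-280 g), 500-600 µg protein, in 50 mM Tris-HCl with 5 mM CaCl2, 0.1% ascorbate and 10 µM pargyline. Nonspecific binding with 10 µM 5-HT. Incubation 30 min at 25 °C. Triplicate, 10-12 concentrations, two experiments. IC50 and Ki calculated.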

Sequence of 5-hydroxytryptamine receptor 4 (O70528 whole entry): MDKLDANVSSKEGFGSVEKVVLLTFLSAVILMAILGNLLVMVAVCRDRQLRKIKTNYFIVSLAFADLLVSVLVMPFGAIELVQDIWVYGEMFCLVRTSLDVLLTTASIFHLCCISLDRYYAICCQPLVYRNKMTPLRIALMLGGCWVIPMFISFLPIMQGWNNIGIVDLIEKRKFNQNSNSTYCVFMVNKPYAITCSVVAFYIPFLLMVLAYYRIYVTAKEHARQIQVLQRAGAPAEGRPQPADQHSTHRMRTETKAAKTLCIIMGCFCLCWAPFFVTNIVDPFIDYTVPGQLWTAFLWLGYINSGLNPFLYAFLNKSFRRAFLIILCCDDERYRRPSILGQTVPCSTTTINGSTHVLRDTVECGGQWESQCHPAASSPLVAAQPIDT

Structure (SMILES)	Ki [1]	Ki [2]	Ki [3]	Ki [4]	ED50 [5]	Ki [6]
O=C(OCCN1CCCCC1)c1c[nH]c2ccccc12	0.001 µM	–	–	–	–	–
Clc1ccc2c(c1)nc(N1CCNCC1)n2Cc1ccccc1	–	> 1 µM	> 1 µM	–	–	–
COc1cccc2nc(N3CCNCC3)n(Cc3ccccc3)c12	–	> 1 µM	> 1 µM	–	–	–
Cc1ccc2c(c1)nc(N1CCNCC1)n2Cc1ccccc1	–	> 1 µM	> 1 µM	–	–	–
Oc1ccc2nc(N3CCNCC3)n(Cc3ccccc3)c2c1	–	> 1 µM	> 1 µM	–	–	–
c1ccc2c(c1)nc(N1CCNCC1)n2C1CC1	–	> 1 µM	> 1 µM	–	–	–
CCCn1c(N2CCNCC2)nc2ccccc21	–	> 1 µM	> 1 µM	–	–	–
Cn1c(N2CCNCC2)nc2ccccc21	> 1 µM	> 1 µM	> 1 µM	> 1 µM	5.3 µg/kg	0.0501 µM
Oc1ccc2c(c1)nc(N1CCNCC1)n2Cc1ccccc1	–	> 1 µM	> 1 µM	–	–	–
COc1ccc2c(c1)nc(N1CCNCC1)n2Cc1ccccc1	–	> 1 µM	> 1 µM	–	–	–
Fc1ccc2c(c1)nc(N1CCNCC1)n2Cc1ccccc1	–	> 1 µM	> 1 µM	–	–	–
COc1cccc2c1nc(N1CCNCC1)n2Cc1ccccc1	–	> 1 µM	> 1 µM	–	–	–
Clc1cc2nc(N3CCNCC3)n(Cc3ccccc3)c2cc1Cl	–	> 1 µM	> 1 µM	–	–	–
CCn1c(N2CCNCC2)nc2ccccc21	–	> 1 µM	> 1 µM	–	–	–
COc1ccc2nc(N3CCNCC3)n(Cc3ccccc3)c2c1	–	> 1 µM	> 1 µM	–	–	–
Cc1cc2nc(N3CCNCC3)n(Cc3ccccc3)c2cc1C	–	> 1 µM	> 1 µM	–	–	–
c1ccc(Cn2c(N3CCNCC3)nc3ccccc32)cc1 [LERISETRON]	–	> 1 µM	> 1 µM	–	2 µg/kg	–
CN1[C@@H]2CC[C@H]1C[C@@H](OC(=O)c1c[nH]c3ccccc13)C2 [TROPISETRON]	–	–	–	–	1.7 µg/kg	0.00158 µM
